Data published in ChEMBL document CHEMBL4257453, “Identification of karanjin isolated from the Indian beech tree as a potent CYP1 enzyme inhibitor with cellular efficacy via screening of a natural product repository” (Medchemcomm, 2018).
pIC50, pKi: −log10 of the molar value.

Tests used:
CYP1A1 [1] = molecular target: T1, CYP1A1 (Homo sapiens, UniProt P04798); assay: Inhibition of recombinant human CYP1A1 expressed in baker's yeast-derived microsomes (Sacchrosomes) at 10 uM using 7-ethoxyresorufin substrate by EROD assay relative to control; conditions: probe 7-ethoxyresorufin
T1 sequence (P04798 whole entry): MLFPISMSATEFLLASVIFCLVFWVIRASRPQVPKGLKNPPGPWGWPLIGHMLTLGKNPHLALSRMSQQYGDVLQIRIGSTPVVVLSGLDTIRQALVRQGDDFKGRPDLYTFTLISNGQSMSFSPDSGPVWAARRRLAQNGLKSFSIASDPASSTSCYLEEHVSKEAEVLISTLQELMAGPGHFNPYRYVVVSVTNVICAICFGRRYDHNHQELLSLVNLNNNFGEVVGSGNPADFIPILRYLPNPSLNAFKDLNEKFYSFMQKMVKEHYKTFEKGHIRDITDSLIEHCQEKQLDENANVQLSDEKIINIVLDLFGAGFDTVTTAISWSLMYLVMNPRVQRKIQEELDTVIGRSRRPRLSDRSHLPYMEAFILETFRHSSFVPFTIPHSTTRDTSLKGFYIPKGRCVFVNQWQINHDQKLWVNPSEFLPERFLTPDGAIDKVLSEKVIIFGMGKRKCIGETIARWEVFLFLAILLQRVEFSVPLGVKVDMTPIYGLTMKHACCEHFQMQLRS
Outline: (§1)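 Yeast microsomes carrying recombinant CYP (Sacchrosomes). Substrates per isoform are 7-ethoxyresorufin, 3-cyano-7-ethoxycoumarin, EOMCC or dibenzylfluorescein, read as endpoint fluorescence. Background from compound-only wells without enzyme is subtracted. Independent triplicate runs; α-naphthoflavone positive control.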

Cytochrome P450 3A4 = Cytochrome P450 3A4 (Homo sapiens, UniProt P08684); assay: Inhibition of human recombinant CYP3A4 expressed in HEK293 cells using dibenzylfluorescein substrate substrate preincubated for 30 mins followed by substrate addition and measured after 60 mins by fluorescence assay relative to control; format: ADME, cell-based
Outline: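 HEK293 cells adapted to suspension and transiently transfected with pcDNA3.1 plasmids carrying the individual CYP; 100×10^3 cells per well in triplicate. Fluorogenic substrate is then added at 5 μM and fluorescence read for 60 min.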

Cytochrome P450 2D6 = Cytochrome P450 2D6 (Homo sapiens, UniProt P10635); assay: Inhibition of human recombinant CYP2D6 expressed in HEK293 cells using 7-ethoxy-methyloxy-3-cyanocoumarin substrate substrate preincubated for 30 mins followed by substrate addition and measured after 60 mins by fluorescence assay relative to control; format: ADME, cell-based
Outline: (§2)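 HEK293 cells adapted to suspension and transiently transfected with pcDNA3.1 plasmids carrying the individual CYP; 100×10^3 cells per well in triplicate. […] Fluorogenic substrate is then added at 5 μM and fluorescence read for 60 min.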

Cytochrome P450 2C9 = Cytochrome P450 2C9 (Homo sapiens, UniProt P11712); assay: Inhibition of human recombinant CYP2C9 expressed in HEK293 cells using 3-cyano-7-ethoxycoumarin substrate substrate preincubated for 30 mins followed by substrate addition and measured after 60 mins by fluorescence assay relative to control; format: ADME, cell-based; outline: as §2
CYP1A1 [2] = molecular target: T1, CYP1A1; assay: Inhibition of human recombinant CYP1A1 expressed in HEK293 cells at 10 uM using 7-ethoxyresorufin substrate preincubated for 30 mins followed by substrate addition and measured after 60 mins by fluorescence assay relative to control; format: cell-based; conditions: HEK293 cells expressing human recombinant CYP1A1, probe 7-ethoxyresorufin; outline: as §2
CYP2C19 = CYP2C19 (Homo sapiens, UniProt P33261); assay: Inhibition of recombinant human CYP2C19 expressed in baker's yeast-derived microsomes (Sacchrosomes) at 10 uM using 3-cyano-7-ethoxycoumarin substrate by EROD assay relative to control; format: ADME; conditions: probe 3-cyano-7-ethoxycoumarin
Outline: as §1, with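 “(Sacchrosomes). […]” for “(Sacchrosomes).”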

CYP2D6 = CYP2D6 (Homo sapiens, UniProt P10635); assay: Inhibition of recombinant human CYP2D6 expressed in baker's yeast-derived microsomes (Sacchrosomes) at 10 uM using 7-ethoxy-methyloxy-3-cyanocoumarin substrate by EROD assay relative to control; format: ADME; conditions: probe 7-ethoxy-methyloxy-3-cyanocoumarin
Outline: as §1, with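 “(Sacchrosomes). […]” for “(Sacchrosomes).”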

Cytochrome P450 1B1 = molecular target: T2, Cytochrome P450 1B1 (Homo sapiens, UniProt Q16678); assay: Inhibition of human recombinant CYP1B1 expressed in HEK293 cells using 7-ethoxyresorufin substrate substrate preincubated for 30 mins followed by substrate addition and measured after 60 mins by fluorescence assay relative to control; format: ADME, cell-based; outline: as §2
T2 sequence (Q16678 whole entry): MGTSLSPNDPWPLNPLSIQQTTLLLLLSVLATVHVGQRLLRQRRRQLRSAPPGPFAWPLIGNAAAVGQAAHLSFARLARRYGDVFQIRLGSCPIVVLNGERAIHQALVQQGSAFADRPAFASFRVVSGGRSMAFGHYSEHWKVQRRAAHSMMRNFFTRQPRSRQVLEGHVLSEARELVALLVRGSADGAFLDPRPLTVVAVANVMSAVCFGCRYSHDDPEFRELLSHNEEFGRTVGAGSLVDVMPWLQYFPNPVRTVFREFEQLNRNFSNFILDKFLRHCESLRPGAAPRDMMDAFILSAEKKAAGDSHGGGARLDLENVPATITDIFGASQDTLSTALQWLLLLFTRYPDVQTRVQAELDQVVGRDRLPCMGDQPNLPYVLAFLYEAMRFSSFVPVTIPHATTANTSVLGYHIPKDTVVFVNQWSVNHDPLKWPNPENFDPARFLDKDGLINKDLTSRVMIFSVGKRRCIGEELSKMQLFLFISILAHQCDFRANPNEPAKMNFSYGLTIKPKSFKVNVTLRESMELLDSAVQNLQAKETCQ

Cytochrome P450 1A1 = molecular target: T3, Cytochrome P450 1A1 (Homo sapiens, UniProt P04798); assay: Inhibition of human recombinant CYP1A1 expressed in HEK293 cells using 7-ethoxyresorufin substrate preincubated for 30 mins followed by substrate addition and measured after 60 mins by fluorescence assay relative to control; format: cell-based; outline: as §2
T3 sequence (P04798 whole entry): T1 sequence (P04798 whole entry)

CYP2C9 = CYP2C9 (Homo sapiens, UniProt P11712); assay: Inhibition of recombinant human CYP2C9 expressed in baker's yeast-derived microsomes (Sacchrosomes) at 10 uM using 3-cyano-7-ethoxycoumarin substrate by EROD assay relative to control; format: ADME; conditions: probe 3-cyano-7-ethoxycoumarin
Outline: as §1, with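 “(Sacchrosomes). […]” for “(Sacchrosomes).”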

CYP1B1 = molecular target: T4, CYP1B1 (Homo sapiens, UniProt Q16678); assay: Inhibition of recombinant human CYP1B1 expressed in baker's yeast-derived microsomes (Sacchrosomes) at 10 uM using 7-ethoxyresorufin substrate by EROD assay relative to control; format: ADME; conditions: probe 7-ethoxyresorufin
T4 sequence (Q16678 whole entry): T2 sequence (Q16678 whole entry)
Outline: as §1, with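 “(Sacchrosomes). […]” for “(Sacchrosomes).”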

CYP1A2 = molecular target: T5, CYP1A2 (Homo sapiens, UniProt P05177); assay: Inhibition of recombinant human CYP1A2 expressed in baker's yeast-derived microsomes (Sacchrosomes) at 10 uM using 3-cyano-7-ethoxycoumarin substrate by EROD assay relative to control; format: ADME; conditions: probe 3-cyano-7-ethoxycoumarin; outline: as §1
T5 sequence (P05177 whole entry): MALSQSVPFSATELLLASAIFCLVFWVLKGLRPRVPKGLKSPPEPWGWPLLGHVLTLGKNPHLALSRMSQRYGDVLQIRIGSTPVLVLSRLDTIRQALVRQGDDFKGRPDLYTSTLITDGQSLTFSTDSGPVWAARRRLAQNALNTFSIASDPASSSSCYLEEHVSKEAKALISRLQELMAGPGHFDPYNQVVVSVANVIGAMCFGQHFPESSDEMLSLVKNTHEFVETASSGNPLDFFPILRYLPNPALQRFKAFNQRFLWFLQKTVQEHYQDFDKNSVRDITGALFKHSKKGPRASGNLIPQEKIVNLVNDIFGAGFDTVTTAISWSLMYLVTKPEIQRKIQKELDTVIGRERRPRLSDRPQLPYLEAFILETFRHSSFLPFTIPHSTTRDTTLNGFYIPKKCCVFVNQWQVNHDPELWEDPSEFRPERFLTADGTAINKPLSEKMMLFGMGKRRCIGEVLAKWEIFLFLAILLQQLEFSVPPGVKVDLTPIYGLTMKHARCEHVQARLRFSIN

Cytochrome P450 1A2 = molecular target: T6, Cytochrome P450 1A2 (Homo sapiens, UniProt P05177); assay: Inhibition of human recombinant CYP1A2 expressed in HEK293 cells using 3-cyano-7-ethoxycoumarin substrate preincubated for 30 mins followed by substrate addition and measured after 60 mins by fluorescence assay relative to control; format: ADME, cell-based; outline: as §2
T6 sequence (P05177 whole entry): T5 sequence (P05177 whole entry)

Cytochrome P450 2C19 = Cytochrome P450 2C19 (Homo sapiens, UniProt P33261); assay: Inhibition of human recombinant CYP2C19 expressed in HEK293 cells using 3-cyano-7-ethoxycoumarin substrate substrate preincubated for 30 mins followed by substrate addition and measured after 60 mins by fluorescence assay relative to control; format: ADME, cell-based; outline: as §2
CYP3A4 = CYP3A4 (Homo sapiens, UniProt P08684); assay: Inhibition of recombinant human CYP3A4 expressed in baker's yeast-derived microsomes (Sacchrosomes) at 10 uM using dibenzylfluorescein substrate by EROD assay relative to control; format: ADME; conditions: probe dibenzylfluorescein
Outline: as §1, with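 “(Sacchrosomes). […]” for “(Sacchrosomes).”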

Sequence of CYP3A4 (P08684 whole entry): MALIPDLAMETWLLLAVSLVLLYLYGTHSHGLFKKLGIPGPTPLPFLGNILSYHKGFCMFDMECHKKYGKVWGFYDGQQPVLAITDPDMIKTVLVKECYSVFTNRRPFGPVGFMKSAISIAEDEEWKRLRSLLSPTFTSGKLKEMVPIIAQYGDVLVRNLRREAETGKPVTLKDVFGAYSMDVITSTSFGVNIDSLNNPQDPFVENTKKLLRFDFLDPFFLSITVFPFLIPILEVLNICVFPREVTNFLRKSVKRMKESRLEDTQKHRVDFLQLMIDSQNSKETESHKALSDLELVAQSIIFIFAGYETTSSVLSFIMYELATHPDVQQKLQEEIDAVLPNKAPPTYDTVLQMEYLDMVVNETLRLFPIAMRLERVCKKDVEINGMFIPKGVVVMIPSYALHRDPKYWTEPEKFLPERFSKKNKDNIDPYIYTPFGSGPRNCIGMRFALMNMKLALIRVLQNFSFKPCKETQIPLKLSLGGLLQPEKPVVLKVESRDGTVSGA
Sequence of Cytochrome P450 3A4 (P08684 whole entry): as above
Sequence of CYP2D6 (P10635 whole entry): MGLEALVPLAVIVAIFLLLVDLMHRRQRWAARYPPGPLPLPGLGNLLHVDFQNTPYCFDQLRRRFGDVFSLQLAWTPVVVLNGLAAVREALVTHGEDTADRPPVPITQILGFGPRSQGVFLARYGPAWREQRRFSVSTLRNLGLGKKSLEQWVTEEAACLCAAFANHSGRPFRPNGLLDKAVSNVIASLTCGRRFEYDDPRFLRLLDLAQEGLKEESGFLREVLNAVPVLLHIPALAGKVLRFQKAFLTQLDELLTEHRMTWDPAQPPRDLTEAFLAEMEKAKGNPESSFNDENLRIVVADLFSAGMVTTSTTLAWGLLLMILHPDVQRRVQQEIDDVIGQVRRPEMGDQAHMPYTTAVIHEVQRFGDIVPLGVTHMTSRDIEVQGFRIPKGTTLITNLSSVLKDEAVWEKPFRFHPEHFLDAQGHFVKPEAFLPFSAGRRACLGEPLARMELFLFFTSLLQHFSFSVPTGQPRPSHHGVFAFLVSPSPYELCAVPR
Sequence of Cytochrome P450 2D6 (P10635 whole entry): as above
Sequence of Cytochrome P450 2C19 (P33261 whole entry): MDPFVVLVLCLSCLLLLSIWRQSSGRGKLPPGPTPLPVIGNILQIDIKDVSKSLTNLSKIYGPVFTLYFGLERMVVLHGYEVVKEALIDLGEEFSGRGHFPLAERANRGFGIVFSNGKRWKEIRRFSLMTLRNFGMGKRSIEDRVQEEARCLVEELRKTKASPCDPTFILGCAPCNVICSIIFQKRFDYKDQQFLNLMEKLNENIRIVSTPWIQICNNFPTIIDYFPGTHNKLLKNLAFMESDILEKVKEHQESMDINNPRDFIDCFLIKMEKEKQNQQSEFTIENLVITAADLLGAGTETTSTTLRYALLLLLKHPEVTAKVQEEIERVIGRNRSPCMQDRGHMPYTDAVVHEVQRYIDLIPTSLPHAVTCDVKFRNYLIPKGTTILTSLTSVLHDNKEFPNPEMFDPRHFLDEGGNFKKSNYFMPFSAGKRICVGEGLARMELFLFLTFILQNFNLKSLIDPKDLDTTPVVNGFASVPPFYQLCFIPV
Sequence of CYP2C19 (P33261 whole entry): as above
Sequence of CYP2C9 (P11712 whole entry): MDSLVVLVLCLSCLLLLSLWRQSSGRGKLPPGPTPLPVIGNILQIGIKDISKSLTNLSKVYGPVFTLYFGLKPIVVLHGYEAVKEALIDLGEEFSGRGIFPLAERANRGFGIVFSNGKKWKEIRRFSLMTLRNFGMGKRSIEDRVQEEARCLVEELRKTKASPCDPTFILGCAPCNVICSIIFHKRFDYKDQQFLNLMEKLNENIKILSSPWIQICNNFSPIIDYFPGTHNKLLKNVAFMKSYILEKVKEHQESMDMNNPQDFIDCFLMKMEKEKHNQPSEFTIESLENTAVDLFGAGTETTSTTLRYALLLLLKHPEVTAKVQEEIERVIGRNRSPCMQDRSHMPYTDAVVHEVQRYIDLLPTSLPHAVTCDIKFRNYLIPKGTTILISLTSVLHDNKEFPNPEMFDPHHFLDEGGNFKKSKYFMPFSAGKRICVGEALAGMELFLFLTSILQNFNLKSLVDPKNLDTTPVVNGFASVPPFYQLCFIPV
Sequence of Cytochrome P450 2C9 (P11712 whole entry): as above

Row | inhibition at 10 µM (CYP1A1 [1]) | pIC50 (Cytochrome P450 3A4) | pIC50 (Cytochrome P450 2D6) | pIC50 (Cytochrome P450 2C9) | inhibition at 1 h, 10 µM (CYP1A1 [2]) | inhibition at 10 µM (CYP2C19) | inhibition at 10 µM (CYP2D6) | pIC50 (Cytochrome P450 1B1) | pIC50 (Cytochrome P450 1A1) | pKi (Cytochrome P450 1A1) | inhibition at 10 µM (CYP2C9) | inhibition at 10 µM (CYP1B1) | inhibition at 10 µM (CYP1A2) | pIC50 (Cytochrome P450 1A2) | pKi (Cytochrome P450 1A2) | pIC50 (Cytochrome P450 2C19) | inhibition at 10 µM (CYP3A4) | SMILES
1 | 50 to 52% | < 5.00 | < 5.00 | < 5.00 | 41% | 2% | 5% | 6.67 | 5.03 | 5.02 | 3% | 7% | 55% | 5.06 | 5.06 | < 5.00 | 10% | Nc1nccc(-c2c[nH]c3ccc(Br)cc23)n1 [MERIDIANIN C]
2 | 87 to 97% | < 5.00 | < 5.00 | < 5.00 | 90% | 5% | 20% | 6.66 | 6.24 | 6.21 | 3% | 98% | 96% | 6.38 | 6.42 | < 5.00 | 12% | COc1c2ccoc2c(OCC=C(C)C)c2oc(=O)ccc12 [PHELLOPTERIN]

Row | SMILES | inhibition at 10 µM (CYP1A1 [1]) | pIC50 (Cytochrome P450 3A4) | pIC50 (Cytochrome P450 2D6) | pIC50 (Cytochrome P450 2C9) | inhibition at 1 h, 10 µM (CYP1A1 [2]) | inhibition at 10 µM (CYP2C19) | inhibition at 10 µM (CYP2D6) | pIC50 (Cytochrome P450 1B1) | pIC50 (Cytochrome P450 1A1) | pKi (Cytochrome P450 1A1) | inhibition at 10 µM (CYP2C9) | inhibition at 10 µM (CYP1B1) | inhibition at 10 µM (CYP1A2) | pIC50 (Cytochrome P450 1A2) | pKi (Cytochrome P450 1A2) | pIC50 (Cytochrome P450 2C19) | inhibition at 10 µM (CYP3A4)
3 | O=C1C=CC(=O)c2c(O)ccc(O)c21 [NAPHTHAZALIN] | 79 to 99% | < 5.00 | < 5.00 | < 5.00 | 78% | 4% | 5% | < 5.00 | 5.42 | 5.44 | 5% | 8% | 82% | 5.67 | 5.65 | < 5.00 | 15%
